Experimental data reported in ChEMBL document CHEMBL3120104, “Discovery of the first C-nucleoside HCV polymerase inhibitor (GS-6620) with demonstrated antiviral response in HCV infected patients” (J Med Chem, 2014).
≈ marks a conversion by molar mass, not a printed value.

Experiments:
[1] = Oral absorption in beagle dog at 5 mg/kg, po by LC/MS/MS analysis; type: ADME, organism-based, Canis lupus familiaris; set-up: dose 5 mg/kg, route oral; conditions: in vivo
Summary of the method: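 Naive male beagle dogs were dosed once, orally at 5 mg/kg in EtOH/PEG 400/50 mM citrate buffer pH 4 (5/40/55), or intravenously at 0.5 mg/kg for reference. Plasma was sampled over 24 h and processed by acetonitrile precipitation. Bioavailability %F = AUC_po × Dose_iv / (AUC_iv × Dose_po).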

[2] = AUC (0 to infinity) in jagular vein cannulated beagle dog at 0.5 mg/kg, iv by LC/MS/MS analysis; type: ADME, organism-based, Canis lupus familiaris; set-up: time infinity, dose 0.5 mg/kg, route intravenous; conditions: plasma
Summary of the method: (§1)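 Naive male beagle dogs got a single intravenous infusion of 0.5 mg/kg in EtOH/PEG 400/water 5/20/75, adjusted to pH 4 with HCl. EDTA-K3 blood was collected over 24 h and plasma isolated. Plasma was precipitated with acetonitrile to a final 60%, filtered, dried, reconstituted in 20% acetonitrile and analysed.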

[3] = AUC (0 to infinity) in portal vein cannulated beagle dog at 0.5 mg/kg, iv by LC/MS/MS analysis; type: ADME, organism-based, Canis lupus familiaris; set-up: time infinity, dose 0.5 mg/kg, route intravenous; conditions: plasma; summary of the method: as §1
[4] = Oral bioavailability in golden syrian hamster at 5 mg/kg; type: ADME, organism-based, Mesocricetus auratus; conditions: in vivo
[5] = system: Syrian golden hamster; test: Cmax in golden syrian hamster assessed as liver triphosphate level at 5 mg/kg, po by LC/MS/MS analysis; type: ADME, organism-based, Mesocricetus auratus; set-up: dose 5 mg/kg, route oral; conditions: in vivo
Summary of the method: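 Groups of 12 Golden Syrian hamsters were dosed orally at 5 mg-equiv/kg. Vehicle was EtOH/PEG400/water buffered with 50 mM pH 4 citrate at 2.5 mg-equiv/mL. Liver was homogenized in four volumes of ice-cold 0.1% KOH/67 mM EDTA in 70% MeOH containing 0.25 μM Cl-ATP, then centrifuged, dried and reconstituted in 1 mM ammonium phosphate pH 7.0. Triphosphate was measured by LC/MS/MS, with endogenous ATP checked for sample stability.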

[6] = system: Syrian golden hamster; test: Cmax in golden syrian hamster assessed as liver triphosphate level at 1 mg/kg, iv by LC/MS/MS analysis; type: ADME, organism-based, Mesocricetus auratus; set-up: dose 1 mg/kg, route intravenous; conditions: in vivo
Summary of the method: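 Golden Syrian hamsters in groups of 12, dosed iv at 1 mg-equiv/kg in EtOH/PEG400/water adjusted to pH 4 with HCl (0.5 mg-equiv/mL). Liver homogenised in ice-cold 70% MeOH with 0.1% KOH, 67 mM EDTA and 0.25 μM Cl-ATP internal standard, then centrifuged, dried and reconstituted. Triphosphate measured by LC/MS/MS; endogenous ATP checked for sample stability.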

[7] = Metabolic stability in human liver S9 fraction assessed as extraction at 2 uM after 90 mins by LC/MS/MS analysis; type: ADME, subcellular; conditions: read-out: Stability
Summary of the method: (§2)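 Compound at 2 μM was incubated with human intestinal or hepatic S9 fraction plus NADPH and UDPGA for 90 min at 37 °C. Time-point samples were quenched in aqueous acetonitrile/methanol with internal standard and analysed by LC/MS/MS. Half-life came from an exponential first-order fit, and hepatic extraction was predicted from half-life using the well-stirred model.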

[8] = Half life in human intestinal S9 fraction at 2 uM by LC/MS/MS analysis; type: ADME, Intestine; summary of the method: as §2
[9] = Permeability across basolateral to apical side in human Caco2 cells at 10 uM after 1 to 2 hrs by LC/MS/MS analysis; type: ADME, cell-based; conditions: Caco-2, read-out: permeability
Summary of the method: (§3)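 Caco-2 monolayers were grown at least 21 days, and membrane integrity was checked by TEER after buffer equilibration. Test compound was dosed at 10 μM on the apical or basolateral side, in duplicate wells. Receiver samples at 1 and 2 h were precipitated with acetonitrile plus internal standard and run by LC/MS/MS.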

[10] = Permeability across apical to basolateral side in human Caco2 cells at 10 uM after 1 to 2 hrs by LC/MS/MS analysis; type: ADME, cell-based; conditions: Caco-2, read-out: permeability; summary of the method: as §3
[11] = Aqueous solubility of the compound in phosphate buffer at pH 7 by reverse-phase UPLC-UV method; type: physicochemical
Summary of the method: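 Excess solid was suspended in pH 7 phosphate buffer at ambient temperature, sonicated, then stirred for at least 2 h. After centrifugation, the supernatant was quantified by reverse-phase UPLC-UV.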

[12] = Lipophilicity, log D of the compound by HPLC/UV method; type: physicochemical
Summary of the method: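 A 10 mM DMSO stock was diluted 1:100 into 1:1 acetonitrile/water, shaken 30 min, and analysed by HPLC/UV on a C18 column with 20 mM ammonium acetate/acetonitrile mobile phase.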

[13] = Cytotoxicity against human HuH7 cells after 3 days by fluorescence assay; type: cell-based; conditions: Huh-7 cells
Summary of the method: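 Huh-7 HCV replicon cells were seeded at 2000 cells/well in medium without Geneticin. Compounds were added as ten-point 1:3 DMSO dilutions in quadruplicate (final DMSO 0.44%), with […] as the 100% cytotoxicity control. After 3 days at 37 °C, cells were washed and given 400 nM calcein AM for 30 min at RT, and fluorescence read at ex 490/em 520 nm. Signal was normalized to DMSO and puromycin wells, and CC50 taken from a four-parameter Hill fit.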

[14] = system: Hepatitis C virus; test: Antiviral activity against HCV genotype 1b infected in human HuH7 cells assessed as inhibition of viral replication after 3 days by luminescence assay; type: functional, organism-based, Hepacivirus hominis; conditions: Huh-7, 72 h
Summary of the method: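 Multiplex replicon assay carrying a renilla luciferase reporter, with stable GT1b, 1a and 2a replicons and chimeric 2b, 3a, 4a, 5a and 6a replicons. 2000 replicon cells/well in medium without Geneticin. Ten-step 1:3 serial dilutions, four replicates, 0.44% DMSO final. Incubated 3 days at 37 °C, 5% CO₂. Luminescence normalised to DMSO wells and to protease-inhibitor (ITMN-191) wells. EC50 from a four-parameter Hill fit.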

[15] = Metabolic stability in serum (unknown origin); type: ADME

Structure (SMILES) | Fa [1] [%] | AUC(0-inf) [2] [µM·h] | AUC(0-inf) [3] [µM·h] | bioavailability [4] [%] | Cmax [5] [nM] | Cmax [6] [nM] | hepatic extraction ratio at 1.5 h, 2 µM [7] | half-life at 2 µM [8] [h] | Papp B→A at 10 µM [9] [×10⁻⁶ cm/s] | Papp A→B at 10 µM [10] [×10⁻⁶ cm/s] | solubility [11] [µg/mL] | logD [12] | CC50 at 72 h [13] [nM] | EC50 [14] [nM] | Stability [15]
CCC(CC)COC(=O)[C@H](C)NP(=O)(OC[C@H]1O[C@@](C#N)(c2ccc3c(N)ncnn23)[C@](C)(O)[C@@H]1O)Oc1ccccc1 (stereo partly drawn) | 7.9 | 0.02 | 0.21 | 5.4 | 2260 | 8330 | 0.97 | 1.23 | 7.2 | 0.36 | 1.8 (≈ 2.92 µM) | 2.7 | 35000 | 440 | –
CC[C@@H](C)OC(=O)[C@H](C)NP(=O)(OC[C@H]1O[C@@](C#N)(c2ccc3c(N)ncnn23)[C@](C)(O)[C@@H]1O)Oc1ccccc1 (stereo partly drawn) | 8.1 | 0.14 | 0.46 | – | 1870 | – | 0.94 | 7.68 | 37.5 | 0.75 | 151 (≈ 257 µM) | 1.9 | > 89000 | 980 | Stable
COC(=O)[C@H](C)NP(=O)(OC[C@H]1O[C@@](C#N)(c2ccc3c(N)ncnn23)[C@](C)(O)[C@@H]1O)Oc1ccccc1 (stereo partly drawn) | – | – | – | 0.9 | 290 | 6350 | 0.9 | 3.17 | 4.64 | 0.41 | – | 1.3 | > 89000 | 1370 | –
C[C@H](NP(=O)(OC[C@H]1O[C@@](C#N)(c2ccc3c(N)ncnn23)[C@](C)(O)[C@@H]1O)Oc1ccccc1)C(=O)OCc1ccccc1 (stereo partly drawn) | – | – | – | – | 860 | – | 0.93 | 2.15 | 25.3 | 3.35 | 0.05 (≈ 0.0803 µM) | 2.2 | 63000 | 330 | –
CC(C)OC(=O)[C@H](C)NP(=O)(OC[C@H]1O[C@@](C#N)(c2ccc3c(N)ncnn23)[C@]2(C)OC(=O)O[C@H]12)Oc1ccccc1 (stereo partly drawn) | 29 | – | – | – | 590 | 1920 | – | – | – | – | – | 2.6 | > 89000 | 1410 | Stable
CCOC(=O)[C@H](C)NP(=O)(OC[C@H]1O[C@@](C#N)(c2ccc3c(N)ncnn23)[C@](C)(O)[C@@H]1O)Oc1ccccc1 (stereo partly drawn) | – | – | – | 2.5 | 570 | 4480 | 0.89 | 1.15 | 2.98 | 0.17 | 108 (≈ 193 µM) | 1.6 | > 89000 | 1450 | –
C#C[C@@]1(c2ccc3c(N)ncnn23)O[C@H](CO)[C@@H](O)[C@@]1(C)O | – | – | – | – | – | – | – | – | – | – | – | – | – | > 89000 | –
C[C@H](NP(=O)(OC[C@H]1O[C@@](C#N)(c2ccc3c(N)ncnn23)[C@](C)(O)[C@@H]1O)Oc1ccccc1)C(=O)OC(C)(C)C (stereo partly drawn) | – | – | – | – | – | – | 0.84 | > 10.2 | 31.1 | 0.67 | 380 (≈ 646 µM) | 2.2 | > 89000 | > 89000 | –
